Key:
Cannabinoid receptor 1 = Cannabinoid receptor 1 (Rattus norvegicus, UniProt P20272); assay: Inhibitory activity, measured by displacement [3H]CP-55940 from cannabinoid receptor (CB1) in rat brain; format: tissue-based
[1] = Inhibitory activity at GABA B receptor, measured by the ability to displace [3H]baclofen from GABA B receptor in rat brain; format: tissue-based
[2] = target: GABA-A receptor; anion channel; assay: Inhibitory activity at GABA A receptor, measured by the ability to displace [35S]TBPS from GABA A receptor in rat brain; format: tissue-based
[3] = target: GABA-A receptor; anion channel; assay: Inhibitory activity at GABA A receptor, measured by the ability to displace [3H]GABA from GABA A receptor in rat brain; format: tissue-based
[4] = target: GABA-A receptor; anion channel; assay: Inhibitory activity at GABA A receptor, measured by the ability to displace [3H]flumazenil from GABA A receptor in rat brain; format: tissue-based
[5] = target: GABA-A receptor; anion channel; assay: Inhibitory activity at GABA A receptor, measured by the ability to displace [3H]zolpidem from GABA A receptor in rat brain; format: tissue-based
[6] = target: T1, Gastrin/cholecystokinin type B receptor (Rattus norvegicus, UniProt P30553); assay: Inhibitory activity by measuring its ability to displace [3H]L-365260 from cholecystokinin receptor in rat brain; format: tissue-based
T1 sequence (P30553 whole entry): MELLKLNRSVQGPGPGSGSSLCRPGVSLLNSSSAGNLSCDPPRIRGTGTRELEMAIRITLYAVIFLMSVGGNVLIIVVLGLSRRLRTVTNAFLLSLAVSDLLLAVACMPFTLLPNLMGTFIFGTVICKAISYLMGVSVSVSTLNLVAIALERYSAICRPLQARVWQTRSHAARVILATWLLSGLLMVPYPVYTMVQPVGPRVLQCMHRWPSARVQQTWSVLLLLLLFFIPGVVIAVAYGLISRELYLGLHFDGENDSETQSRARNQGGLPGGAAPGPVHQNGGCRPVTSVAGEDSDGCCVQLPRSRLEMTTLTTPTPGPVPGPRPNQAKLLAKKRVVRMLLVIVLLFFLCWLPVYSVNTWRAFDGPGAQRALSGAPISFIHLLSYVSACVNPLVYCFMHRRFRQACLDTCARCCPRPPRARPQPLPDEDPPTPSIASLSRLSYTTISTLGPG

[7] = target: Adrenergic receptor alpha; assay: Inhibitory activity by measuring its ability to displace [3H]WB-4101 from alpha-adrenergic receptor in rat brain; format: tissue-based
[8] = target: Adrenergic receptor alpha; assay: Inhibitory activity by measuring its ability to displace [3H]clonidine from alpha-adrenergic receptor in rat brain; format: tissue-based
Adrenergic receptor beta = Adrenergic receptor beta (Rattus norvegicus, UniProt P18090+P10608+P26255); assay: Inhibitory activity by measuring its ability to displace [125I]pindolol from beta-adrenergic receptor in rat brain; format: tissue-based
[9] = Inhibitory activity by measuring its ability to displace [3H]glycine from glycine receptor in rat brain; format: tissue-based
Glutamate NMDA receptor = assay: Inhibitory activity by measuring its ability to displace [3H]-MK-801 from glutamate(NMDA) receptor in rat brain; format: tissue-based
[10] = Tested for inhibitory activity by measuring its ability to displace [3H]AMPA from glutamate (non-NMDA) receptor in rat brain; format: tissue-based
[11] = Inhibitory activity by measuring its ability to displace [3H]spiperone from dopamine or serotonin 5-HT-1 receptors in rat brain; format: tissue-based
Opioid receptor = Opioid receptor (Rattus norvegicus, UniProt P33533+P34975+P33535); assay: Inhibition of [3H]naxolone binding to opiate receptors in rat brain; format: tissue-based
Translocator protein = Translocator protein (Rattus norvegicus, UniProt P16257); assay: Binding affinity against mitochondrial DBI complex (peripheral benzodiazepine receptor) using primary cultures of glial cells
Translocator protein, sequence (P16257 whole entry, looked up): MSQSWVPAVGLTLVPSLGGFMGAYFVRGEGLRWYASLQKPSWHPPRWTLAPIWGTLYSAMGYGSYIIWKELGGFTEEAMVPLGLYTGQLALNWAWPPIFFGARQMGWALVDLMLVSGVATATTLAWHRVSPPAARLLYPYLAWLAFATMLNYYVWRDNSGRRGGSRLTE
Method in brief: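 Glia from cerebella of 8-day-old Sprague–Dawley rat pups, trypsin-dissociated and grown 14 days (~95% astroglia). Cells lysed in 50 mM Hepes pH 7.4, 4 μg protein per tube. Incubated with [3H]4'-chlorodiazepam and competitor for 90 min at 4 °C, then filtered. Nonspecific binding defined with 10 μM 4'-chlorodiazepam. Triplicate competition curves; IC50 by nonlinear regression, converted to Ki (Bylund–Yamamura).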

[12] = target: Serotonin 2 (5-HT2) receptor (Rattus norvegicus); assay: Inhibitory activity by measuring its ability to displace [3H]ketanserin from serotonin receptor in rat brain
[13] = target: Sigma receptor (Rattus norvegicus); assay: Tested for inhibitory activity by measuring its ability to displace [3H]3-PPP from sigma receptor in rat brain

Cannabinoid receptor 1, sequence (P20272 whole entry): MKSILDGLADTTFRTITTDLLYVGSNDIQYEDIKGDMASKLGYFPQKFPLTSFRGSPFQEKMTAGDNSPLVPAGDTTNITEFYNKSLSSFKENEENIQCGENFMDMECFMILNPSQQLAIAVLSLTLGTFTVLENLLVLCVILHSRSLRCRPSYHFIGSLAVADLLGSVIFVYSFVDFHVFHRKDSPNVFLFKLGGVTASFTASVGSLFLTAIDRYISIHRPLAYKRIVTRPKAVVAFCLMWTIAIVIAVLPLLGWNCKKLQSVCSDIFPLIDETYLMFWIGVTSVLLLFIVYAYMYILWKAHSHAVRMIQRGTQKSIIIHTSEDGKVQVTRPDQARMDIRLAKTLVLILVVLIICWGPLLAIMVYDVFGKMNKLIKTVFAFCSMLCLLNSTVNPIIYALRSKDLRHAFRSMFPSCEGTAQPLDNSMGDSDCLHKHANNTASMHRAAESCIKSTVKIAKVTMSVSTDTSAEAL

Structure (SMILES) | IC50 (Cannabinoid receptor 1) [nM] | IC50 [1] [nM] | IC50 [2] [nM] | IC50 [3] [nM] | IC50 [4] [nM] | IC50 [5] [nM] | IC50 [6] [nM] | IC50 [7] [nM] | IC50 [8] [nM] | IC50 (Adrenergic receptor beta) [nM] | IC50 [9] [nM] | IC50 (Glutamate NMDA receptor) [nM] | IC50 [10] [nM] | IC50 [11] [nM] | IC50 (Opioid receptor) [nM] | Ki (Translocator protein) [nM] | IC50 [12] [nM] | IC50 [13] [nM]
CCCN(CCC)C(=O)/C=C/c1c(-c2ccc(Cl)cc2)[nH]c2ccccc12 | > 1000 | > 1000 | > 1000 | > 1000 | > 1000 | > 1000 | > 1000 | > 1000 | > 1000 | > 1000 | > 1000 | > 1000 | > 1000 | > 1000 | > 1000 | 400 | > 1000 | > 1000
CCCN(CCC)C(=O)Cc1c(-c2ccc(Br)cc2)[nH]c2ccccc12 | > 1000 | > 1000 | > 1000 | > 1000 | > 1000 | > 1000 | > 1000 | > 1000 | > 1000 | > 1000 | > 1000 | > 1000 | > 1000 | > 1000 | > 1000 | 216 | > 1000 | > 1000
CCCN(CCC)C(=O)Cc1c(-c2ccc(I)cc2)[nH]c2ccccc12 | > 1000 | > 1000 | > 1000 | > 1000 | > 1000 | > 1000 | > 1000 | > 1000 | > 1000 | > 1000 | > 1000 | > 1000 | > 1000 | > 1000 | > 1000 | 216 | > 1000 | > 1000
CCCN(CCC)C(=O)Cc1c(-c2ccc(Cl)cc2)n(C)c2ccccc12 | > 1000 | > 1000 | > 1000 | > 1000 | > 1000 | > 1000 | > 1000 | > 1000 | > 1000 | > 1000 | > 1000 | > 1000 | > 1000 | > 1000 | > 1000 | 340 | > 1000 | > 1000
CCCN(CCC)C(=O)Cc1c(-c2ccccc2)[nH]c2cc(F)ccc12 | > 1000 | > 1000 | > 1000 | > 1000 | > 1000 | > 1000 | > 1000 | > 1000 | > 1000 | > 1000 | > 1000 | > 1000 | > 1000 | > 1000 | > 1000 | 202 | > 1000 | > 1000

Continued, values first:

IC50 (Cannabinoid receptor 1) [nM] | IC50 [1] [nM] | IC50 [2] [nM] | IC50 [3] [nM] | IC50 [4] [nM] | IC50 [5] [nM] | IC50 [6] [nM] | IC50 [7] [nM] | IC50 [8] [nM] | IC50 (Adrenergic receptor beta) [nM] | IC50 [9] [nM] | IC50 (Glutamate NMDA receptor) [nM] | IC50 [10] [nM] | IC50 [11] [nM] | IC50 (Opioid receptor) [nM] | Ki (Translocator protein) [nM] | IC50 [12] [nM] | IC50 [13] [nM] | Structure (SMILES)
> 1000 | > 1000 | > 1000 | > 1000 | > 1000 | > 1000 | > 1000 | > 1000 | > 1000 | > 1000 | > 1000 | > 1000 | > 1000 | > 1000 | > 1000 | – | > 1000 | > 1000 | c1ccc(-c2[nH]c3ccccc3c2CC2=NCCN2)cc1
> 1000 | > 1000 | > 1000 | > 1000 | > 1000 | > 1000 | > 1000 | > 1000 | > 1000 | > 1000 | > 1000 | > 1000 | > 1000 | > 1000 | > 1000 | – | > 1000 | > 1000 | O=C1Cc2c(-c3ccccc3)[nH]c3cccc(c23)N1

From ChEMBL document CHEMBL1126834, “Chemistry, binding affinities, and behavioral properties of a new class of "antineophobic" mitochondrial DBI receptor complex (mDRC) ligands” (J Med Chem, 1993)
